Measured values pooled from the literature.
Lines come from different studies, so protocols differ.
Observed: cell growth or viability

COc1nc(NCc2cn(-c3ccc(NC(=O)c4ccccc4)cc3)nn2)nc(OC)n1
IC50 (Caco-2; MTT; 72 h): 766 nM

COc1cc2c3c(n(CCCNCCO)c(=O)c2cc1OC)-c1nc2c(cc1C3=O)OCO2
IC50 (TC-32; MTS; 72 h): 104 nM

COc1nc(NCc2cn(-c3ccc(NC(=O)c4ccc([N+](=O)[O-])cc4)cc3)nn2)nc(OC)n1
IC50 (Caco-2; MTT; 72 h): 658 nM

C=CC(=O)N1CCN(c2nc(=O)n(-c3c(C)ccnc3C(C)C)c3nc(-c4c(O)cccc4F)c(F)cc23)[C@@H](C)C1
IC50 (UMUC3; ATP luminescence): 48.8 nM

N[C@H]1CC[C@H](N[C@@H]2C[C@H]2c2ccccc2)CC1
IC50 (TC-32; resazurin): 178000 nM

C=C(F)C(=O)N1CCN(c2nc(OC[C@@H]3CCCN3C)nc3c2CCN(c2cccc4cccc(Cl)c24)C3)C[C@@H]1CC#N
IC50 (UMUC3; ATP luminescence): 294 nM

CCCOc1nc(-c2cccc(O)c2)cc(-c2cc3cc(Cl)ccc3nc2N2CCOCC2)c1C#N
IC50 (Caco-2; MTT; 72 h): 355 nM

COc1cccc2c1C(=O)c1c(O)c3c(c(O)c1C2=O)C[C@@](O)(C(=O)CO)C[C@@H]3O[C@H]1C[C@H](N)[C@H](O)[C@H](C)O1
IC50 (Caco-2; MTT; 72 h): 1010 nM

CC(C)Oc1ccc(S(=O)(=O)c2ccc(Oc3cc(OCC(N)=O)c(C(=O)C(Cl)Cl)cc3[N+](=O)[O-])cc2)cc1
IC50 (NCI-H1650; MTT; 72 h): 460 nM

CC(C)c1ccccc1[C@@H]1CCCN1C1CC2(CCN(c3ccc(C(=O)NS(=O)(=O)c4ccc(NC[C@H]5CC[C@](C)(O)CC5)c([N+](=O)[O-])c4)c(Oc4cnc5[nH]ccc5c4)c3)CC2)C1
IC50 (SU-DHL-4; ATP luminescence; 48 h): 2.7 nM

COc1nc(NCc2cn(-c3ccc(C(=O)Nc4ccc(C)cc4)cc3)nn2)nc(OC)n1
IC50 (Caco-2; MTT; 72 h): 514 nM

CCOc1nc(-c2cccc(O)c2)cc(-c2cc3ccccc3nc2N2CCOCC2)c1C#N
IC50 (Caco-2; MTT; 72 h): 141 nM

COc1nc(NCc2cn(-c3ccc(C(=O)Nc4ccc(C(F)(F)F)cc4)cc3)nn2)nc(OC)n1
IC50 (Caco-2; MTT; 72 h): 171 nM

Nc1n[nH]c2nc(-c3cccc(O)c3)cc(-c3cc4ccccc4nc3N3CCOCC3)c12
IC50 (Caco-2; MTT; 72 h): 625 nM

COc1cc2c3c(n(CCCNC(C)C)c(=O)c2cc1OC)-c1nc2c(cc1C3=O)OCO2
IC50 (TC-32; MTS; 72 h): 55 nM
